Bioassay records as filed in PubChem BioAssay.
PRMT1 FP inh: inhibitors of human PRMT1; Q99873; recombinant PRMT1, activity-based probe fluorescence polarization; inhibition, % at 2.79 µM; hit rate 1.3% among 370,000;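 active means inhibition above about 21% made by adding two undisclosed values, limit read from the data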
PAD4 inh: PAD4 (human) enzyme inhibition; Q9UM07; recombinant PAD4, RCA probe fluorescence polarization; inhibition, % at 6.36 µM; hit rate 0.41% among 330,000; AID 485272;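 active means percent inhibition above a cutoff equal to the mean of all tested compounds plus 3 SD, cut at about 15% in these data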;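 further: 0% = PAD4 with RCA probe and DMSO and 100% = probe without PAD4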
Target sequence (Q9UM07 whole entry, looked up): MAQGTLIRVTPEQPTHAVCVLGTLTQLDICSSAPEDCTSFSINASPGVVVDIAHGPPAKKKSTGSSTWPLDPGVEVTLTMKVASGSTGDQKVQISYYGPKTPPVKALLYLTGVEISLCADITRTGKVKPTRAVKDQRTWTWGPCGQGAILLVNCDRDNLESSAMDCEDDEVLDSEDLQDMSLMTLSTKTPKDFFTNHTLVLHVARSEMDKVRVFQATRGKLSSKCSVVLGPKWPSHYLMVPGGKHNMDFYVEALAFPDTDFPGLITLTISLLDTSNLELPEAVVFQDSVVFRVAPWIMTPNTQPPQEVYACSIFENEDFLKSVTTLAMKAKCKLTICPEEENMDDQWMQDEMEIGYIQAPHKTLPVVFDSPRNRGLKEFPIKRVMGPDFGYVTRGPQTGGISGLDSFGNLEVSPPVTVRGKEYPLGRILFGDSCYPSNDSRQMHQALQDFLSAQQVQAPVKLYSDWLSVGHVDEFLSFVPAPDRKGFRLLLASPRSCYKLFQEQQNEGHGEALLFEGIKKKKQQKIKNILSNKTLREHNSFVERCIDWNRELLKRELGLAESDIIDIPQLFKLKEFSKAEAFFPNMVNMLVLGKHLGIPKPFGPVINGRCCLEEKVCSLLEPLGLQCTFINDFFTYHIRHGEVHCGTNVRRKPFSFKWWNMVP
TDP2 inh: TDP2 (human) inhibition, absorbance primary screen. inhibition, % at 12.8 µM. recombinant TDP2, T5PNP hydrolysis, p-nitrophenol absorbance 415 nm. O95551. hit rate 0.34% among 370,000;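 active means inhibition above the mean of all tested compounds plus 3 SD, set per campaign, cut at about 25% in these data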;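 further: 0% = DMSO with enzyme and 100% = buffer with substrate but no TDP2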
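Incubation: 2 h at 37 °C; Test system: recombinant human TDP2; Quantity: enzyme 120 nM; Read-out basis: percent inhibition; Medium: 50 mM Tris-HCl pH 7.5 with Mg2+, KCl, DTT, BSA; Repeats: single replicate; Compound: 12.8 µM single point, 1% DMSO; Signal: epi absorbance; Reagent: 5 mM T5PNP chromogenic substrate; Benchmarks: no-enzyme high, DMSO-plus-enzyme low.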
Fh CTSL1 inh: cathepsin L1 inhibition, PFM18AAP counter-screen; inhibition, % at 5.96 µM; recombinant F. hepatica cathepsin L1, Z-Leu-Arg-MCA fluorescence; hit rate 0.49% among 300,000;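 active means inhibition above the mean of all tested compounds plus 3 SD, set per screening campaign, cut at about 17% in these data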;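 further: 0% = plate median of test compound wells and 100% = 1 µM Z-Phe-Ala-diazomethylketone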
GSTO1 counter: GSTO1 inhibition, counter-screen for RBBP9 inhibitors; recombinant GSTO1, activity-based probe fluorescence polarization; inhibition, % at 5.96 µM; hit rate 1.1% among 300,000; AID 1974;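 active means inhibition above the campaign mean inhibition plus 3 SD, cut at about 35% in these data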;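 further: 0% = GSTO1-1 with DMSO and 100% = wells lacking GSTO1-1 enzyme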
PAD4 FP conf: confirmation of human PAD4 inhibitors | shares compounds with PAD4 inh | hit rate 28% among 1,200 | inhibition, % at 6.36 µM | recombinant PAD4, RCA probe fluorescence polarization | AID 488796;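 active means mean inhibition across replicates above the hit cutoff set by the earlier primary screen, cut at about 15% in these data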;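 further: inhibitors block active-site labeling by the probe so polarization falls; 0% = PAD4 with probe and DMSO and 100% = probe without PAD4 enzyme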
Starred values were filed as active, the others as inactive. Hits are enriched below; roughly 2.5% of the tested compounds scored in any of these assays.

How did COC(=O)[C@]12C[C@H](CC(=O)N3CCN(C(=O)c4ccco4)CC3)C(=O)N(CCc3ccc(OC)c(OC)c3)C1=C[C@H](C(C)(C)C)O[C@@H]2C do in these assays?
PRMT1 FP inh: 1.0; TDP2 inh: -6.5

Results for Cc1cc2cc(CN3C(=O)c4ccccc4C3=O)ccc2n1C ?
PRMT1 FP inh: 1.0; PAD4 inh: 15.6*; TDP2 inh: -1.7; Fh CTSL1 inh: -1.3; GSTO1 counter: 2.7; PAD4 FP conf: 7.1

How did Cc1ccc(S(=O)(=O)N(C(=O)c2ccco2)c2cc3sc(=O)oc3c3ccccc23)cc1 do in these assays?
PRMT1 FP inh: 83.7*; PAD4 inh: 21.1*; TDP2 inh: -2.9; Fh CTSL1 inh: 1.1; GSTO1 counter: 66.1*; PAD4 FP conf: 8.5

How did CCCCn1c(CNC(=O)CCC)nc2ccccc21 do in these assays?
PRMT1 FP inh: -10.4; PAD4 inh: 0.9; TDP2 inh: -9.0; Fh CTSL1 inh: 4.2; GSTO1 counter: 0.0

What do the screens show for `COc1ccc(CNS(=O)(=O)CC2NCc3ccc(C)cc32)cc1` (centres undefined)?
PRMT1 FP inh: 3.2; TDP2 inh: 3.6

What do the screens show for `COc1ccc(C2CC(=O)C(c3ccc(C)cc3)=CN2Cc2ccccc2)cc1` (centres undefined)?
PRMT1 FP inh: -0.6; TDP2 inh: 3.4

Results for CC(C)CCNC(=O)C1CCN(c2cncnc2)CC1 ?
PRMT1 FP inh: 2.2; TDP2 inh: -0.4

How did Cc1ccc(C(=O)NCC(=O)OCN2C(=O)c3ccccc3C2=O)cc1C do in these assays?
PRMT1 FP inh: -1.2; PAD4 inh: -0.1; TDP2 inh: -12.8

What do the screens show for `N#Cc1nc(N2CCCCC2)nc(N2CCOCC2)n1`?
PRMT1 FP inh: 0.6; PAD4 inh: 18.5*; TDP2 inh: -7.8; Fh CTSL1 inh: 75.9*; GSTO1 counter: -1.4; PAD4 FP conf: 23.8*

How did CCCCc1cc(=O)oc2cc(O)ccc12 do in these assays?
PRMT1 FP inh: 3.2; PAD4 inh: 24.4*; TDP2 inh: -8.6; Fh CTSL1 inh: -1.5; GSTO1 counter: -2.3; PAD4 FP conf: 4.4

What do the screens show for `C#CCNC(=O)CSCc1nc(-c2ccc(OCC)cc2)oc1C`?
PRMT1 FP inh: 9.5; TDP2 inh: 12.4

How did COC(=O)c1cc(NC(=O)CC2C(=O)NCCN2C(=O)c2ccccc2)cc(C(=O)OC)c1 (centres undefined) do in these assays?
PRMT1 FP inh: -1.8; PAD4 inh: 16.1*; TDP2 inh: -0.7; Fh CTSL1 inh: -0.3; GSTO1 counter: 4.8; PAD4 FP conf: -2.8

What do the screens show for `Cn1cccc1/C=C1\SC(=S)N(NC(=O)c2ccccc2O)C1=O`?
PRMT1 FP inh: -6.6; PAD4 inh: -8.9; TDP2 inh: 11.4; Fh CTSL1 inh: 6.5; GSTO1 counter: 19.0

How did O=C(NCCCNC(=O)c1ccccc1F)c1ccco1 do in these assays?
PRMT1 FP inh: 2.2; PAD4 inh: 36.6*; TDP2 inh: 4.3; Fh CTSL1 inh: -1.7; GSTO1 counter: 1.6; PAD4 FP conf: 0.3

Results for CCOC(=O)CNc1nc(Cl)nc(N2CCCCC2)n1 ?
PRMT1 FP inh: 1.4; PAD4 inh: 1.6; TDP2 inh: 5.6; Fh CTSL1 inh: 0.6; GSTO1 counter: -0.6

How did Cc1ccccc1NC(=O)CSCC(=O)Nc1ccccc1C do in these assays?
PRMT1 FP inh: 2.7; PAD4 inh: -3.4; TDP2 inh: 4.9; Fh CTSL1 inh: -3.7; GSTO1 counter: 2.5

Results for CCCCc1ccc(-c2c(C#N)c(N)nc3c2CCCC3)s1 ?
PRMT1 FP inh: -3.8; PAD4 inh: 36.0*; TDP2 inh: 2.5; Fh CTSL1 inh: 2.4; GSTO1 counter: 5.3; PAD4 FP conf: 1.1

What do the screens show for `CCN1CCC(NCCc2ccc(F)cc2)CC1`?
PRMT1 FP inh: -0.8; PAD4 inh: 5.7; TDP2 inh: 3.8; Fh CTSL1 inh: 1.5; GSTO1 counter: -1.0

Results for CCc1c(O)nc(SCC(=O)Nc2c(C)cccc2C)n(-c2ccc(F)cc2)c1=O ?
PRMT1 FP inh: 13.7; TDP2 inh: -1.2

What do the screens show for `Fc1ccc(C2=Nn3c(nnc3C3CCCCC3)SC2)cc1`?
PRMT1 FP inh: 3.1; TDP2 inh: 3.8

How did Cc1c(-c2n[nH]c(=S)n2-c2ccc(Br)cc2)nnn1-c1ccc(Cl)cc1 do in these assays?
PRMT1 FP inh: 17.4; TDP2 inh: 9.5

Results for CCOC(=O)Nc1ccc2c(c1)[C@@]1(CC(=O)N(CC(C)C)C1c1ccccc1)C(=O)N2C (some centres undefined) ?
PRMT1 FP inh: 2.1; TDP2 inh: -2.5

What do the screens show for `CCCCN1C(=O)Nc2ccccc2S1=O` (centres undefined)?
PRMT1 FP inh: -1.0; PAD4 inh: 15.8*; TDP2 inh: 5.8; Fh CTSL1 inh: -3.9; GSTO1 counter: 13.2; PAD4 FP conf: 10.3

How did O=C(O)CCS(=O)(=O)c1cc(Br)cc2c1N(C(=O)C1CC1)CC2 do in these assays?
PRMT1 FP inh: -7.8; PAD4 inh: 0.3; TDP2 inh: -7.2; Fh CTSL1 inh: 0.9; GSTO1 counter: -9.8

How did Cc1c(NC(=O)CSc2nccn2C)c(=O)n(-c2ccccc2)n1C do in these assays?
PRMT1 FP inh: -3.7; PAD4 inh: active; TDP2 inh: 1.7; Fh CTSL1 inh: 2.1; GSTO1 counter: 9.0; PAD4 FP conf: -5.9

How did COCCCNc1nc2ccccc2nc1NS(=O)(=O)c1cccs1 do in these assays?
PRMT1 FP inh: 2.8; PAD4 inh: 16.0*; TDP2 inh: 5.4; Fh CTSL1 inh: 2.1; GSTO1 counter: -3.5; PAD4 FP conf: -10.6

Results for O=C1OC(Nc2cc(Br)cc3cccnc23)c2ccccc21 (centres undefined) ?
PRMT1 FP inh: 31.0*; PAD4 inh: 61.3*; TDP2 inh: 79.2*; Fh CTSL1 inh: 98.3*; GSTO1 counter: 85.8*; PAD4 FP conf: -6.2

Results for Cc1cc2cc(CNC(=O)COc3ccccc3)ccc2n1C ?
PRMT1 FP inh: 0.1; PAD4 inh: 32.5*; TDP2 inh: 12.7; Fh CTSL1 inh: -3.2; GSTO1 counter: 3.5; PAD4 FP conf: 5.9

What do the screens show for `COc1ccc(N(CC(O)CN2CCOCC2)S(=O)(=O)c2ccc(C)cc2)cc1` (centres undefined)?
PRMT1 FP inh: -1.8; PAD4 inh: 1.4; TDP2 inh: -1.5; Fh CTSL1 inh: 0.8; GSTO1 counter: 7.5

What do the screens show for `CCn1c2ccccc2c2cc(C=NNC(=O)c3cc(-c4ccc(OC)cc4)n[nH]3)ccc21`?
PRMT1 FP inh: -0.9; TDP2 inh: -3.8

What do the screens show for `O=C(N[C@@H]1C[C@@H]2O[C@@H](CO)CC[C@@H]2O[C@@H]1CCc1ccc(-c2cccnc2)cc1)c1cccc(F)c1`?
PRMT1 FP inh: 0.8; TDP2 inh: -2.9

How did CCSc1ccc(-c2nn(-c3ccccc3)cc2/C=C(/C#N)C(=O)NC)cc1 do in these assays?
PRMT1 FP inh: -2.4; PAD4 inh: 15.5*; TDP2 inh: 9.2; Fh CTSL1 inh: -3.3; GSTO1 counter: -15.7; PAD4 FP conf: 23.0*
